# Screening results from PubChem BioAssay.
# STEP inh: STEP phosphatase inhibitors, primary screen, biochemical, fluorescence intensity, uHTS; Tyrosine-protein phosphatase non-receptor type 5 (Homo sapiens), P54829; recombinant STEP, OMFP fluorogenic substrate; 360,000 compounds, 0.25% hits; inhibition, % at 20 µM;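 active = inhibition at 20 µM, scaled per plate between control wells, above about 37%, limit read from the data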;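 note: 0% = DMSO with enzyme and substrate and 100% = substrate only without enzyme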
#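 Test system: STEP tyrosine phosphatase / Reagent: OMFP at 25 µM / Doses: 20 µM, 1% DMSO / Read-out: percent inhibition scaled to no-enzyme and uninhibited-enzyme controls, plate-pattern corrected / Detection: FITC-channel fluorescence of OMFP product / Medium: Bis-Tris buffer pH 6.0, 2.5 mM DTT, 0.005% Tween 20 / Schedule: 20 min at room temperature, dark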
# SUMO1-SIM PPI: modulators of SUMO1 protein-protein interactions, primary screen, biochemical, uHTS | inhibition, % at 20 µM | AID 602429, 2012 | Small ubiquitin-related modifier 1 (Homo sapiens), P63165 | SUMO1 binding to a labelled peptide, TR-FRET, 1 h | 360,000 compounds, 0.33% hits; in the data active = inhibition above about 37%
# DNMT1 inh: human DNMT1 methyltransferase inhibitors, primary screen, biochemical, molecular beacon, fluorescence, HinP1I cleavage, uHTS; 360,000 compounds, 0.83% hits; AID 588458, 2011; inhibition (reported as % activation of signal), % at 10 µM; DNA (cytosine-5)-methyltransferase 1 (Homo sapiens), P26358; in the data active = inhibition above about 50%
# Scp1 inh: Scp-1 phosphatase inhibitors, primary screen, biochemical, colorimetric, uHTS | Recombinant Scp1, phosphopeptide, malachite green phosphate absorbance | inhibition, % at 20 µM | 340,000 compounds, 0.88% hits;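 active = inhibition above about 50% at 20 µM, limit read from the data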;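 note: plate controls were DMSO wells with enzyme for no effect and wells lacking enzyme for full effect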
#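 Material: truncated SCP-1 phosphatase (76-261aa) / Buffer or medium: 50 mM Tris acetate pH 5.5, 0.005% Tween-20, 10 mM MgCl2 / Compound dosing: one concentration, 20 µM, with 1.0% DMSO / Incubation: 45 min room-temperature reaction, 5 min colour, 30 min stabiliser / Detection: colorimetric free-phosphate detection, absorbance 630 nm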
# LMPTP block: LMPTP phosphatase inhibitors, primary screen, biochemical, fluorescence intensity, uHTS | recombinant LMPTP-A, OMFP fluorogenic substrate | inhibition, % at 20 µM | 360,000 compounds, 0.22% hits | AID 651560, 2012;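 active = compounds that cut the enzyme signal by at least half of the control window in the single-dose screen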;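 note: plate controls were DMSO wells with enzyme plus substrate for no effect and substrate without enzyme for full effect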
#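 Test system – LMPTP-A phosphatase enzyme · Quantity – 0.625 nM LMPTP-A final · Reagent – OMFP substrate, 400 µM final · Dosing – one test concentration per compound, 20 µM, with 3% DMSO overall · Timing – 50 min enzyme reaction at room temperature, protected from light · Detection – fluorescence intensity · Controls – substrate-only low control, DMSO enzyme-plus-substrate high control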
# DNMT1 interf DR: spectral interference with molecular beacon fluorescence, dose response, artefact control for DNMT1 inhibitor project, biochemical, fluorescent molecular beacon. shares compounds with DNMT1 inh. spectral interference counter-screen. IC50, µM. 200 tested, under 10 active; call rule not given here
# DNMT1 confirm: DNMT1 methyltransferase inhibitor retest, confirmation, biochemical, molecular beacon, fluorescence, single concentration. 2,300 compounds, 8% hits. DNMT1 molecular beacon HinP1I cleavage. inhibition, % at 10 µM. shares compounds with DNMT1 inh. AID 602385, 2012;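 active = average inhibition of at least 30% in the single-concentration confirmation test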
# Beacon interf: beacon fluorescence artifact counter-screen; shares compounds with DNMT1 inh; DNMT1 molecular beacon spectral interference counterscreen, fluorescence 485/520; activation (fluorescence interference), % at 10 µM; 2,300 compounds, 1% hits;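 active = activation of at least 30% at 10 µM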;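 note: DNMT1 catalytic domain with a HinP1I cleavage step and a FAM/dabcyl DNA beacon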
# Numbers without * were called inactive; x = not tested or not shown. Sampled rows, rich in hits. Any-hit rate of the full collection: about 1.7%.
SMILES,STEP inh,SUMO1-SIM PPI,DNMT1 inh,Scp1 inh,LMPTP block,DNMT1 confirm,Beacon interf,others
Cn1c(SCC(=O)Nc2ccccc2)nnc1-c1ccc(NC(=O)CCc2ccccc2)cc1,-1,1,3,0,-1,x,x,
CCOC(=O)c1ccccc1NC(=O)C=C(C)C,4,-3,6,-1,1,x,x,
CC1CCN(C(=O)CSc2nc3c(c(=O)n2C)SC(C)C3)CC1 (stereo unspecified),1,1,67*,-5,-1,7,9,
COc1ccc(OC)c(/C=c2\sc3nc(-c4cccs4)nn3c2=O)c1,-8,11,-3,-7,1,x,x,
Cc1cc(C)c(OCC(=O)OC(C)C(=O)N2CCc3ccccc32)c(C)c1 (stereo unspecified),5,6,7,-9,1,x,x,
COc1cc(OC)cc(-c2c(-c3cccs3)c3cc(-c4ccc(C(N)=O)cc4)ccc3n2C)c1,-1,-17,54*,1,0,1,2,
O=C(/C=C/c1ccc(Br)o1)NCc1ccccc1,2,11,74*,-2,34,9,4,
OCC1OC(c2ccc(O)cc2O)C(O)C1O (stereo unspecified),x,4,x,x,-1,x,x,
CCNC(=S)N1CCN(Cc2ccccc2)CC1,1,0,-3,-6,-3,x,x,
O=C(O)c1cccc(N2C(=O)c3cc([N+](=O)[O-])cc4cc([N+](=O)[O-])cc(c34)C2=O)c1,32,29,85*,69*,6,18,-1,
CCCS(=O)(=O)Nc1ccc(Nc2c3ccccc3nc3ccccc23)c(OC)c1,7,-26,12,2,34,x,x,
CCOc1ccc(N2CC(C(=O)N3CCCCCC3)CC2=O)cc1 (stereo unspecified),0,3,1,4,1,x,x,
Cc1cccn2c(=O)c3cc(C(=O)NCCC4=CCCCC4)n(C)c3nc12,2,3,59*,22,2,0,-7,
Cc1ccccc1NC(=O)COC(=O)/C=C/c1cn(-c2ccccc2)nc1-c1cccnc1,5,1,52*,4,1,1,-4,
COC(=O)C1CCN(C(=O)c2cc(-c3ccco3)nc3ccccc23)CC1,6,12,86*,70*,47,50*,3,DNMT1 interf DR=>99
COc1ccc(S(=O)(=O)NCc2cccnc2)cc1C(=O)Nc1ccccc1,1,-6,-2,-5,1,x,x,
CCCS(=O)(=O)N1CCCC(C(=O)Oc2ccc(OC)cc2)C1 (stereo unspecified),0,-1,83*,-2,0,0,2,
CCN(C(=O)Cn1cc(C(F)(F)F)ccc1=O)C1CCS(=O)(=O)C1 (stereo unspecified),2,-4,4,x,0,x,x,
Cc1csc2ncc(C(=O)N3CCc4ccccc43)c(=O)n12,-2,-7,7,-4,-1,x,x,
COC(=O)[C@H](Cc1ccccc1)N1C/C=C\COc2c(Cl)cc(Cl)cc2S1(=O)=O,-6,9,82*,-7,5,4,5,
Cc1cccc(N=C2NC(=O)/C(=C/C=C/c3ccco3)S2)c1,0,14,85*,15,6,14,1,
COCCOC(=O)c1[nH]c2c(c1C)C(=O)CC(c1ccc(N(C)C)cc1)C2 (stereo unspecified),4,-3,-13,-7,4,x,x,
Cc1c(Cl)cnc(NC(=O)COC(=O)[C@H](C)NC(=O)c2ccccc2)c1Cl,1,7,6,17,1,x,x,
